Source: ChEMBL document CHEMBL2163334, “Discovery of highly potent and selective pan-Aurora kinase inhibitors with enhanced in vivo antitumor therapeutic index” (J Med Chem, 2012)
Active and inactive are the calls of the source. The rule behind the calls is not given here.

Key:
[1] = Volume of distribution in Nu/Nu rat at 3 mg/kg, iv administered using TPPW as vehicle; type: ADME, organism-based; parameters: dose 3 mg/kg, route intravenous; conditions: in vivo
Outline: (§1)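 Plasma from K3 EDTA blood at 5, 15, 30 min, 1, 2, 4, 6, 24 h; acetonitrile extraction with internal standard, LC-MS/MS on C8 column, 5-95% ACN gradient with 0.05% formic acid.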

[2] = Clearance in athymic Nu/Nu rat at 3 mg/kg, iv administered using TPPW as vehicle; type: ADME, organism-based; parameters: dose 3 mg/kg, route intravenous; conditions: in vivo; outline: as §1
Aurora kinase A [3] = target: T1, Aurora kinase A (Homo sapiens, UniProt O14965); experiment: Inhibition of Aurora kinase A autophosphorylation in human HEK293 cells after 2 hrs by phosphor antibody readout assay; type: cell-based
T1 sequence (O14965 whole entry): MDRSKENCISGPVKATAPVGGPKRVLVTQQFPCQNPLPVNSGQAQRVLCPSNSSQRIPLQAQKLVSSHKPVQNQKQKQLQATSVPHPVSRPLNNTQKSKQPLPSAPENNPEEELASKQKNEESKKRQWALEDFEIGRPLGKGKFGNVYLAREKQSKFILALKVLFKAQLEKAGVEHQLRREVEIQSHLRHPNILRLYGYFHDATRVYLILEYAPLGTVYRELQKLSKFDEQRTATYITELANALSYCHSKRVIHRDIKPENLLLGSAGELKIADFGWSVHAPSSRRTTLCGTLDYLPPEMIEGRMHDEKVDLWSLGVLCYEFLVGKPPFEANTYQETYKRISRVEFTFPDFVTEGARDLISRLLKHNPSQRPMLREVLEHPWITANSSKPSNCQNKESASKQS

Rattus norvegicus [4] = experiment: Toxicity in athymic nude rat bearing human HCT116 cells assessed body weight loss at 40 mg/kg, iv administered every other day from day 10 post tumor-injection for 3 weeks; type: organism-based, HCT-116; parameters: dose 40 mg/kg, route intravenous; conditions: in vivo, 504 h
Outline: (§2)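 Subcutaneous flank HCT-116 xenografts in nude rats; at Day 1 groups of 10 with mean tumor 301-306 mm³. Tail-vein iv in TPPW (2% Tween-80, 5% propylene glycol, 10% PG-400, 83% water) at 10 mL/kg, weight-adjusted: days 1,3,5,8,10,12,15,17,19 or days 1-4, 8-11, 15-18. Irinotecan control 100 mg/kg ip weekly ×3.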

Aurora kinase B [5] = target: T2, Aurora kinase B (Homo sapiens, UniProt Q96GD4); experiment: Inhibition of Aurora kinase B-mediated histone H3 Ser10 phosphorylation in human HCT116 cells after 2 hrs by sandwich ELISA; type: cell-based, HCT-116
T2 sequence (Q96GD4 whole entry): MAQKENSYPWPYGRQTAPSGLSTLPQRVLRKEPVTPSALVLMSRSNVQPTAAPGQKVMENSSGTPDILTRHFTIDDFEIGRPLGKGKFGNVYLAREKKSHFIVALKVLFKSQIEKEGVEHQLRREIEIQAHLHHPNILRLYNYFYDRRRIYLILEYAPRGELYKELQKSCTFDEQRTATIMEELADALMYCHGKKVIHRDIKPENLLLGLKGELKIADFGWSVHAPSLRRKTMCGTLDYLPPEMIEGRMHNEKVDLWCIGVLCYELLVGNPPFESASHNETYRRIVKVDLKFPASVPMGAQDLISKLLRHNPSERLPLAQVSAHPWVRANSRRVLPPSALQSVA
Outline: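 HCT-116 cells seeded 4 × 10⁴/well, 4-6 h at 37 °C, then arrested overnight (16-18 h) with nocodazole at 66 ng/mL final. Treated 2 h with nine-point 3-fold dilutions in DMSO; lysed with phosphatase inhibitor, phospho-H3 (Ser10) sandwich ELISA read at 450 nm. IC50 = 50% inhibition of phosphorylation; duplicate runs averaged.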

[6] = AUC (0 to infinity) in Nu/Nu rat at 3 mg/kg, iv administered using TPPW as vehicle; type: ADME, organism-based; parameters: time infinity, dose 3 mg/kg, route intravenous; conditions: plasma; outline: as §1
HCT-116 [7] = experiment: Antitumor activity against human HCT116 cells xenografted in athymic nude rat assessed as tumor growth inhibition at 10 mg/kg, iv administered QD for 4 days per week followed by 3 days off per week for 3 weeks; type: functional, organism-based; parameters: dose 10 mg/kg; outline: as §2
Rattus norvegicus [8] = experiment: Toxicity in athymic nude rat bearing human HCT116 cells assessed as adverse effects at 5 to 10 mg/kg, iv administered QD for 4 days per week followed by 3 days off per week for 3 weeks; type: organism-based, HCT-116; parameters: dose 5-10 mg/kg, route intravenous; conditions: in vivo; outline: as §2
HCT-116 [9] = experiment: Antitumor activity against human HCT116 cells xenografted in athymic nude rat assessed as tumor stasis at 10 to 20 mg/kg, iv administered every other day from day 10 post tumor-injection for 3 weeks measured upto 40 days; type: functional, organism-based
Outline: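 HCT-116 flank xenografts in nude rats, groups of 10 at mean 301-306 mm³; iv tail-vein dosing in TPPW at 10 mL/kg on days 1,3,5,8,10,12,15,17,19; tumors followed after dosing stopped, study ending day 42 or day 60.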

[10] = Half life in Nu/Nu rat at 3 mg/kg, iv administered using TPPW as vehicle; type: ADME, organism-based; parameters: dose 3 mg/kg, route intravenous; conditions: in vivo; outline: as §1
Rattus norvegicus [11] = experiment: Toxicity in athymic nude rat bearing human HCT116 cells assessed body weight loss up to 20 mg/kg, iv administered every other day from day 10 post tumor-injection for 3 weeks; type: organism-based, HCT-116; parameters: dose 20 mg/kg, route intravenous; conditions: in vivo, 504 h; outline: as §2
HCT-116 [12] = experiment: Antitumor activity against human HCT116 cells xenografted in athymic nude rat assessed as tumor growth inhibition at 20 mg/kg, iv administered every other day from day 10 post tumor-injection for 3 weeks relative to vehicle treated control; type: functional; conditions: read-out: TGI; outline: as §2
[13] = Volume of distribution in Nu/Nu rat at 30 mg/kg, iv administered using TPPW as vehicle; type: ADME, organism-based; parameters: dose 30 mg/kg, route intravenous; conditions: in vivo; outline: as §1
HCT-116 [14] = experiment: Antitumor activity against human HCT116 cells xenografted in athymic nude rat assessed as tumor growth inhibition at 5 mg/kg, iv administered QD for 4 days per week followed by 3 days off per week for 3 weeks; type: functional, organism-based; parameters: dose 5 mg/kg; outline: as §2
[15] = Half life in Nu/Nu rat at 10 mg/kg, iv administered using TPPW as vehicle; type: ADME, organism-based; parameters: dose 10 mg/kg, route intravenous; conditions: in vivo; outline: as §1
[16] = Volume of distribution in Sprague-Dawley rat at 1 mg/kg, iv administered using PEG400/water as vehicle; type: ADME, organism-based; parameters: dose 1 mg/kg, route intravenous; conditions: in vivo
Outline: (§3)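 SD rats fasted overnight, given 1 mg/kg iv in PEG400/water (3:1, v/v); three per arm. Blood into K3 EDTA at 5, 15, 30 min, 1, 2, 4, 6, 24 h, spun at 4 °C; plasma extracted with six volumes acetonitrile plus internal standard and quantified by LC-MS/MS (C8 column, formic acid/ACN gradient).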

Aurora kinase B [17] = target: T2, Aurora kinase B; experiment: Inhibition of Aurora kinase B in human HCT116 cells assessed as induction of 8N polyploidy; type: cell-based; conditions: HCT-116
HCT-116 [18] = experiment: Antiproliferative activity against human HCT116 cells after 72 hrs by BrdU-based ELISA; type: functional, cell-based; conditions: HCT-116, 72 h
Outline: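 HCT-116 cells in McCoy's 5A with 10% FBS and pen/strep, seeded 800 cells/well, left overnight at 37 °C, 5% CO2. Nine-point 3-fold serial dilutions in DMSO added for 72 h; BrdU colorimetric ELISA read at 450 and 690 nm. IC50 is the concentration halving proliferation; duplicate runs averaged.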

[19] = Clearance in Sprague-Dawley rat at 1 mg/kg, iv administered using PEG400/water as vehicle; type: ADME, organism-based; parameters: dose 1 mg/kg, route intravenous; conditions: in vivo; outline: as §3
[20] = AUC (0 to infinity) in Nu/Nu rat at 30 mg/kg, iv administered using TPPW as vehicle; type: ADME, organism-based; parameters: time infinity, dose 30 mg/kg, route intravenous; conditions: plasma; outline: as §1
Aurora kinase C = target: T3, Aurora kinase C (Homo sapiens, UniProt Q9UQB9); experiment: Binding affinity to Aurora kinase C
T3 sequence (Q9UQB9 whole entry): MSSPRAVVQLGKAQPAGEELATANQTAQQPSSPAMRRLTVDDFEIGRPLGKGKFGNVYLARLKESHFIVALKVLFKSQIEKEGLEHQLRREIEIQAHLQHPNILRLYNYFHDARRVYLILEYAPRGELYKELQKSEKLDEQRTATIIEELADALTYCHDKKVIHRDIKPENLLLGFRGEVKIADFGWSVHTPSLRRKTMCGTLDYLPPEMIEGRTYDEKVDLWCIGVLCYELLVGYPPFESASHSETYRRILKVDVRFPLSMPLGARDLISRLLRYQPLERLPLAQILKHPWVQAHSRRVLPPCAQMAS

Aurora kinase B [21] = target: T2, Aurora kinase B; experiment: Binding affinity to Aurora kinase B catalytic domain by competition binding assay
Aurora kinase A [22] = target: T1, Aurora kinase A; experiment: Binding affinity to Aurora kinase A catalytic domain by competition binding assay
[23] = Half life in Sprague-Dawley rat at 1 mg/kg, iv administered using PEG400/water as vehicle; type: ADME, organism-based; parameters: dose 1 mg/kg, route intravenous; conditions: in vivo; outline: as §3
[24] = Half life in Nu/Nu rat at 30 mg/kg, iv administered using TPPW as vehicle; type: ADME, organism-based; parameters: dose 30 mg/kg, route intravenous; conditions: in vivo; outline: as §1
HCT-116 [25] = experiment: Antitumor activity against human HCT116 cells xenografted in athymic nude rat assessed as tumor growth inhibition at 10 mg/kg, iv administered every other day from day 10 post tumor-injection for 3 weeks relative to vehicle treated control; type: functional; conditions: read-out: TGI; outline: as §2
[26] = Volume of distribution in Nu/Nu rat at 10 mg/kg, iv administered using TPPW as vehicle; type: ADME, organism-based; parameters: dose 10 mg/kg, route intravenous; conditions: in vivo; outline: as §1
[27] = Clearance in athymic Nu/Nu rat at 10 mg/kg, iv administered using TPPW as vehicle; type: ADME, organism-based; parameters: dose 10 mg/kg, route intravenous; conditions: in vivo; outline: as §1
[28] = Protein binding in plasma; type: ADME, cell-free; conditions: read-out: PPB
[29] = AUC (0 to infinity) in Sprague-Dawley rat at 1 mg/kg, iv administered using PEG400/water as vehicle; type: ADME, organism-based; parameters: time infinity, dose 1 mg/kg, route intravenous; conditions: plasma; outline: as §3
[30] = Clearance in athymic Nu/Nu rat at 30 mg/kg, iv administered using TPPW as vehicle; type: ADME, organism-based; parameters: dose 30 mg/kg, route intravenous; conditions: in vivo; outline: as §1
[31] = AUC (0 to infinity) in Nu/Nu rat at 10 mg/kg, iv administered using TPPW as vehicle; type: ADME, organism-based; parameters: time infinity, dose 10 mg/kg, route intravenous; conditions: plasma; outline: as §1

Vd [1]: 1 L/kg
clearance [2]: 27.9 mL/min/kg
IC50 (Aurora kinase A [3]): 2 nM
IC50 (Aurora kinase B [5]): 3 nM
AUC(0-inf) [6]: 3.2 µM·h
half-life [10]: 1.5 h
Vd [13]: 0.84 L/kg
half-life [15]: 3.8 h
Vd [16]: 3.49 L/kg
inhibition (Aurora kinase B [17]): Dose-dependent effect
IC50 (HCT-116 [18]): 2.3 nM
clearance [19]: 16.9 mL/min/kg
AUC(0-inf) [20]: 62.5 µM·h
Kd (Aurora kinase C): < 10 nM
Kd (Aurora kinase B [21]): 1.9 nM
Kd (Aurora kinase A [22]): 9.3 nM
half-life [23]: 9.4 h
half-life [24]: 3.4 h
Vd [26]: 1.1 L/kg
clearance [27]: 20.7 mL/min/kg
fraction unbound [28]: 0.01
AUC(0-inf) [29]: 1.8 µM·h
clearance [30]: 14.7 mL/min/kg
AUC(0-inf) [31]: 14.6 µM·h
Compound: Cc1cc(Nc2nc(Sc3ccc(NC(=O)CN4CC[C@@H](C(=O)NC5CCCC5)C4)cc3)nn3cccc23)n[nH]1
Activity (Rattus norvegicus [4]): > 10%
TGI (HCT-116 [7]): Active
Activity (Rattus norvegicus [8]): Non-toxic
Activity (HCT-116 [9]): Active
Activity (Rattus norvegicus [11]): Non-toxic
inhibition in vivo at 20 mg/kg (HCT-116 [12]): 82%
TGI (HCT-116 [14]): Active
inhibition in vivo at 10 mg/kg (HCT-116 [25]): 77%
